Sampled rows, rich in hits. Any-hit rate of the full collection: about 2.1%.
PGC1a acetyl inh – inhibitors of PGC1a acetylation signal, primary screen, cell-based, U2OS, AlphaScreen, inhibitor mode; AlphaScreen anti-acetyl-lysine; with virally co-expressed GCN5 acetyltransferase; 350,000 compounds, 0.17% hits; inhibition, % at 15.6 µM;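 active = every replicate shows inhibition of at least 40%; inconclusive = mean inhibition at least 40% but some replicate below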;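 also: 0% = neutral control wells and 100% = positive control wells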
EWS-Fli block – EWS/Fli-driven NR0B1 reporter inhibitors, primary screen, A673 cells, NR0B1 luciferase, luminescence, MLPCN library; inhibition, % at 12.6 µM; 350,000 compounds, 0.67% hits; viability-normalised; AID 651661, 2012;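 active = mean inhibition of at least 50% after viability correction, with every replicate also passing that limit; inconclusive = mean reaches 50% but only one of two replicates passes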;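 also: firefly luciferase signal divided by Alamar Blue viability fluorescence both relative to DMSO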
GSIS activator – GLuc luminescence reporter in INS-1E cells, primary screen for activators of glucose-dependent secretion of insulin | 370,000 compounds, 0.61% hits | activation, % at 16.6 µM | INS-1E GLuc reporter insulin secretion, 2-3 h;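 active = lowest replicate activation of at least 40%, so every replicate reaches that level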;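 also: 0% = median of neutral control wells and 100% = median of IBMX positive control wells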
PAX8 reporter – inhibitors of PAX8-driven TPO luciferase reporter, primary screen, RMG-I cells, single concentration; inhibition, % at 12.6 µM; 360,000 compounds, 1.2% hits; AID 652154, 2013; SteadyGlo, 24 h;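 active = mean replicate inhibition at least 60% with every replicate also reaching 60%; inconclusive = only one of the two criteria is met; inactive = mean below 60% and not all replicates reaching 60%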;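 also: luciferase light reporting Pax8 driven TPO promoter activity; plate controls were median of neutral control wells for no effect and mitoxantrone controls for full effect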
MLL AF4-AF9 inh – inhibitors of AF4 peptide binding to AF9, primary screen, biochemical, AlphaScreen, biotin-AF4 peptide, FLAG-AF9, single point. Protein AF-9 (Homo sapiens), P42568. inhibition, % at 10 µM. 350,000 compounds, 0.47% hits. AID 651704, 2012;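 active = every replicate reaching a set inhibition limit, whatever the replicate mean, cut at about 25% in these data; inconclusive = mean inhibition reaches that limit but some replicates miss it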;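 also: 0% = plate neutral control median and 100% = total signal loss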
Target sequence (P42568 whole entry, looked up): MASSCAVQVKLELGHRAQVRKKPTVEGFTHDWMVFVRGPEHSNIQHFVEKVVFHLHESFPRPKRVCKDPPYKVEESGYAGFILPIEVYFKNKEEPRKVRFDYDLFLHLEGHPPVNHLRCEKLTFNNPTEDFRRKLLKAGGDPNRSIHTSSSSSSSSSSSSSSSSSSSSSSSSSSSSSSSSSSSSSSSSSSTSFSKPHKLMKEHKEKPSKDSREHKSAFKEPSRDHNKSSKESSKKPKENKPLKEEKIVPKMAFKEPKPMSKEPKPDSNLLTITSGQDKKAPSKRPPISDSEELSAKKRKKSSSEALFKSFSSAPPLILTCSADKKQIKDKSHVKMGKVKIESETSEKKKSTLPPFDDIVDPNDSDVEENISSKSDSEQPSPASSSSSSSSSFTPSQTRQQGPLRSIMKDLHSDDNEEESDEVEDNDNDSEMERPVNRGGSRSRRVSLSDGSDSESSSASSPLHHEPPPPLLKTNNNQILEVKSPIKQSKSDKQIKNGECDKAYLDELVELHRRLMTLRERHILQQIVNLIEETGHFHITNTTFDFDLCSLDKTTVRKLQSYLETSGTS
XiGFP reactiv – activators of inactive X chromosome reactivation, primary screen, imaging, XiGFP fibroblasts, GFP high-content imaging, set 2. XiGFP mouse fibroblasts, % GFP-positive cells imaging, 3 d; cells co-treated with 5-aza-dC sensitizer; scaled so ellipticine positive control = 100%. activation, % at 7.58 µM. 360,000 compounds, 0.055% hits;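 active = mean normalized replicate activation at least 10% and every replicate at or above 10%; inconclusive = only one of the two criteria met; inactive = mean below 10% and not all replicates reach 10%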;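 also: 0% = median of on-plate neutral control wells and 100% = ellipticine 6 µM median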
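System: XiGFP fibroblasts, SV40-immortalized. Medium: DMEM plus 5-aza-dC sensitizer. Doses: single point. Timing: 3 d treatment, 15 min room-temperature fixation. Control set: ellipticine 6 µM.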
Numbers without * were called inactive; ? = inconclusive; · = no result shown.

SMILES	PGC1a acetyl inh	EWS-Fli block	GSIS activator	PAX8 reporter	MLL AF4-AF9 inh	XiGFP reactiv
CC(C)(C)c1ccc(C(=O)Nc2ccccc2C(=O)NCCN2CCOCC2)cc1	1.5	-58.6	14.7	-51.0	2.3	0.0
CC(=O)CSc1ccc(-c2nc3ccccc3[nH]2)cn1	·	28.6	8.5	-9.2	-3.2	0.1
CCOC(=O)NC1CCc2cc(OC)c(OC)c(OC)c2-c2ccc(OC)c(=O)cc21 (centres undefined)	-8.3	47.5	4.3	73.4*	-0.8	2.3
O=C(CSc1nc2ccccc2s1)NCCOc1ccccc1	1.6	-32.4	·	92.8*	-9.0	-0.1
C[C@@H]1CCCCO[C@@H](CN(C)Cc2ccc(Cl)c(Cl)c2)[C@@H](C)CN([C@H](C)CO)C(=O)c2cc(NC(=O)CCCN(C)C)ccc2O1	-2.7	-11.2	24.7	-9.2	14.6	-0.3
COc1ccc2nc(CCN(C)C(=O)C3CCC(=O)N(Cc4cccc(F)c4)C3)[nH]c2c1 (centres undefined)	2.6	1.5	61.5*	-0.9	0.7	0.0
CCC(=O)NC[C@H]1[C@H](c2ccc(-c3cccc(F)c3)cc2)[C@@H](CO)N1C(=O)CC	-1.4	1.6	-3.3	-16.3	0.7	0.1
C[C@@H]1CN([C@H](C)CO)C(=O)c2cccc(NC(=O)Nc3ccc(C(F)(F)F)cc3)c2O[C@H]1CN(C)CC1CC1	0.7	2.7	-31.1	78.1*	1.5	-0.1
CC/C(O)=C1\C(=O)CC(C)(C)CC1=Nc1ccccc1C	·	·	73.4*	2.9	·	0.0
C[C@@H]1CN([C@H](C)CO)C(=O)CCCn2cc(nn2)CO[C@@H]1CN(C)C(=O)Nc1ccc(N2CCCCC2)cc1	-11.1	-4.5	5.5	·	9.4	-0.1
C[C@@H]1CN([C@@H](C)CO)C(=O)CCCn2cc(nn2)CO[C@@H]1CN(C)C(=O)OCc1ccccc1	-2.9	-3.0	-2.8	13.0	·	2.0
CNC[C@H]1Oc2ccc(NC(=O)C3CC3)cc2CC(=O)N([C@@H](C)CO)C[C@H]1C	0.4	-8.4	3.7	-16.5	-5.8	0.0
CCCCc1nc(N)c(C#N)c(-c2ccco2)c1CCC	-23.1	-6.0	61.6*	·	-9.8	·
C=C1C(=O)O[C@H]2C1CC[C@@](C)(O)C13C=CC(C)(C21)C1(C3)C(=O)O[C@@H]2C3C(C)=CCC3[C@](C)(O)C[C@H](OC(C)=O)C21 (some centres undefined)	-3.1	-10.8	-19.0	86.7*	2.8	0.0
O=C(CSc1nc2ncc(Br)cc2[nH]1)c1cccc([N+](=O)[O-])c1	·	67.5*	13.5	14.6	2.8	0.2
CC(=O)Nc1cccc(-c2ccnc3c2CC(C)(C(=O)Nc2ccc(Cl)cc2)O3)c1 (centres undefined)	·	61.9*	-21.4	55.9	-0.5	3.9
Cc1ccc(S(=O)(=O)CC(CN2CCCCC2)N2CCCCC2)cc1 (centres undefined)	·	-15.4	1.7	90.4*	-3.8	0.3
COc1ccc(CCNC(=O)CN2C(=O)NC(Cc3c[nH]c4ccccc34)C2=O)cc1 (centres undefined)	10.9	7.9	0.3	23.7	-1.5	0.0
C[C@@H]1CN([C@@H](C)CO)C(=O)Cc2cc(NS(=O)(=O)c3cn(C)cn3)ccc2O[C@H]1CN(C)C(=O)NC1CCCCC1	3.8	-5.6	16.3	-14.0	·	0.5
CC(=O)OCCNc1cc(Sc2nc3ccccc3[nH]2)c2nonc2c1[N+](=O)[O-]	·	·	121.2*	-7.5	·	17.0*
COc1ccc(/C=C/C(=O)OCCCN(C)C)cc1	·	5.3	-10.4	1.8	1.5	-0.1
Cc1cc(C)cc(C(=O)N2CCC(CCC(=O)NC3CC3)CC2)c1	-3.9	7.5	2.7	-3.7	-2.8	-0.1
CCOc1ccc(N(C)S(=O)(=O)c2cc(-c3cc(C)no3)ccc2C(C)C)cc1	-64.7	10.8	-27.3	38.8	-12.2	0.2
COC(=O)c1sc(NC(=O)COc2cccnc2[N+](=O)[O-])c(C(=O)OC)c1C	-5.7	7.6	40.0*	-1.8	-3.5	-0.1
O=C(Nc1cccc(S(=O)(=O)N2CCCCC2)c1)c1ccc([N+](=O)[O-])o1	-225.7	42.1	-36.6	76.3*	11.2	-0.1
SMILES	PGC1a acetyl inh	EWS-Fli block	GSIS activator	PAX8 reporter	MLL AF4-AF9 inh	XiGFP reactiv
Cc1ccc(S(=O)(=O)N2CCN(C(=O)c3ccc4c(c3)OCO4)CC2)cc1	·	·	-4.2	1.5	-2.6	0.0
O=C(C[C@H]1C[C@@H]2c3cc(NC(=O)C4CCOCC4)ccc3O[C@@H]2[C@H](CO)O1)NCc1ccc(Cl)cc1	-8.9	-3.9	4.0	-21.2	-0.9	0.5
CCOc1ccc(/C=C/C(=O)c2ccc(-c3ccccc3)cc2)cc1	·	6.9	46.7*	-7.9	·	0.0
CO[C@H]1CN(C)C(=O)c2cc(NC(=O)c3ccno3)ccc2OC[C@@H](C)NC[C@H]1C	6.9	-2.0	-7.9	0.7	-4.6	-0.3
COc1ccccc1/C=C/C=O	2.2	-1.7	·	-5.0	-3.2	·
COc1ccccc1C#Cc1ccc2c(c1)O[C@@H](CN(C)C)[C@H](C)CN([C@H](C)CO)S2(=O)=O	-30.5	-0.7	10.6	·	10.5	-1.0
O=C(Nc1ccccc1)N1CCc2scc[n+]2-c2ccccc21	·	3.7	2.6	111.7*	-8.0	0.0
C[C@@H]1CCCCO[C@H](CN(C)S(C)(=O)=O)[C@@H](C)CN([C@@H](C)CO)C(=O)c2cc(N(C)C)ccc2O1	-11.3	-4.8	18.6	-13.1	-3.7	0.2
CC[C@H]1CN2CCc3cc(OC)c(OC)cc3C2C[C@@H]1C[C@H]1NCCc2cc(OC)c(OC)cc21 (some centres undefined)	·	58.8*	-6.8	110.8*	5.9	0.9
Cc1cccc(C)c1NC(=O)C1c2ccccc2Oc2ccccc21	·	·	51.0*	-2.8	·	0.0
O=C(Nc1ccc(N2CCOCC2)c(Cl)c1)c1ccc([N+](=O)[O-])o1	·	13.8	-4.4	71.5*	4.5	0.5
CC(C)(C)c1ccc(C(=O)NCCCN2CCN(CCCNC(=O)c3ccc(C(C)(C)C)cc3)CC2)cc1	·	·	18.2	70.1*	·	0.5
Nc1cc2c(cc1Cl)-c1ccccc1C2	·	-26.7	·	·	50.2*	0.3
COc1cc([C@@H]2c3cc4c(cc3[C@H](O)[C@H]3COC(=O)[C@H]23)OCO4)cc(OC)c1OC	-1.7	71.8*	·	95.2*	-0.9	1.3
Cc1ccc(-c2nc3cnccn3c2Nc2ccc3c(c2)OCO3)cc1	·	1.4	·	3.2	16.8	-0.1
O=C(C[C@H]1CC[C@@H]2[C@H](COC[C@H](O)CN2Cc2cccc(C(F)(F)F)c2)O1)NCCc1ccncc1	1.1	2.7	19.3	-4.8	-1.5	0.0
